Consider six molecules from ChEMBL document CHEMBL1772995, “Targeting the c-Kit Promoter G-quadruplexes with 6-Substituted Indenoisoquinolines” (ACS Med Chem Lett, 2010).

One data set has as its system HT-29. Kind of data set: cells. Format: functional, cell-based. The note with it: Homo sapiens, HT-29, 96 h.
Data set [1] concerns Nucleic Acid. Kind of data set: Binding affinity to human c-KIT1 (5'-FAM-GGGAGGGCGCTGGGAGGAGGG-TAMRA-3') DNA assessed as change in melting temperature at 1 uM by FRET-melting assay (reference value: 54.4 degC). Format: nucleic-acid assay. Put shortly:
(§1)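 Dual FAM/TAMRA-labelled oligonucleotides diluted in 60 mM potassium cacodylate, pH 7.4, annealed at 400 nM (94 °C for 10 min, cooled to room temperature at 0.1 °C/min), then mixed 1:1 with ligand solution to 200 nM DNA final. Melting read with excitation at 483 nm and emission at 533 nm, in triplicate. ΔTm taken across a range of ligand concentrations, with the ligand level giving half-maximal ΔTm also derived.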

The test system of data set [2] is Nucleic Acid. Nature of the data set: Binding affinity to human telomeric (5'-FAM-GGGTTAGGGTTAGGGTTAGGG-TAMRA-3') DNA assessed as concentration required to cause half maximal change in melting temperature by FRET-melting assay (reference value: 59.4 degC). Format: nucleic-acid assay. Put shortly:
as §1

The subject of data set [3] is Nucleic Acid. Nature of the data set: Binding affinity to human c-KIT2 (5'-FAM-GGGCGGGCGCGAGGGAGGGG-TAMRA-3') DNA assessed as concentration required to cause half maximal change in melting temperature by FRET-melting assay (reference value: 72.7 degC). Format: nucleic-acid assay. Put shortly:
as §1

Data set [4] concerns Nucleic Acid. Nature of the data set: Binding affinity to human c-KIT1 (5'-FAM-GGGAGGGCGCTGGGAGGAGGG-TAMRA-3') DNA assessed as concentration required to cause half maximal change in melting temperature by FRET-melting assay (reference value: 54.4 degC). Format: nucleic-acid assay. The method in brief: as §1
In data set [5] the test system is Nucleic Acid. Nature of the data set: Binding affinity to human c-KIT2 (5'-FAM-GGGCGGGCGCGAGGGAGGGG-TAMRA-3') DNA assessed as change in melting temperature at 1 uM by FRET-melting assay (reference value: 72.7 degC). Format: nucleic-acid assay. The method in brief: as §1
The subject of data set [6] is Nucleic Acid. Kind of data set: Binding affinity to human telomeric (5'-FAM-GGGTTAGGGTTAGGGTTAGGG-TAMRA-3') DNA assessed as change in melting temperature at 1 uM by FRET-melting assay (reference value: 59.4 degC). Format: nucleic-acid assay. Put shortly: as §1
The test system of data set [7] is Nucleic Acid. Nature of the data set: Binding affinity to double stranded-DNA (50-FAM-TAT AGC TAT A-HEG-TAT AGC TAT A-TAMRA-30) assessed as concentration required to cause half maximal change in melting temperature by FRET-melting assay (reference value: 62.7 degC). Format: nucleic-acid assay. The method in brief: as §1
Data set [8] relates to Nucleic Acid. Kind of data set: Binding affinity to double stranded-DNA (50-FAM-TAT AGC TAT A-HEG-TAT AGC TAT A-TAMRA-30) assessed as change in melting temperature at 1 uM by FRET-melting assay (reference value: 62.7 degC). Format: nucleic-acid assay. Put shortly:
as §1

The nature of the next data set: cells. Format: functional, cell-based. The settings on record: Homo sapiens, GIST882, 96 h.
Data set [9] has as its target Mast/stem cell growth factor receptor Kit (Homo sapiens) (UniProt P10721). Kind of data set: Inhibition of c-Kit mRNA expression in human GIST882 cells after 24 hrs by […] RT-PCR analysis. Format: functional, cell-based. Put shortly: (§2)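 GIST882 cells grown in RPMI 1640 with 10% FBS. 1 × 10^6 cells seeded in T25 flasks and treated 24 h with 0.8, 4 or 20 μM ligand, or DMSO control. Total RNA extracted; cDNA made from 1 μg RNA with oligo dT (55 °C, 1 h). qPCR annealing at 64 °C, single amplicon checked by melt curve. KIT mRNA normalised to β-actin or YWHAZ and given as % of control. Two independent experiments, each in triplicate.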

Data set [10] shares this target. Nature of the data set: Inhibition of c-Kit mRNA expression in human GIST882 cells at 4 uM after 24 hrs by […] RT-PCR analysis relative to control. Format: functional, cell-based. The method in brief: as §2
The target is the same in data set [11]. Nature of the data set: Inhibition of c-Kit mRNA expression in human GIST882 cells at 20 uM after 24 hrs by […] RT-PCR analysis relative to control. Format: functional, cell-based. Put shortly: as §2
The target is the same in data set [12]. Kind of data set: Inhibition of c-Kit protein expression in human GIST882 cells after 24 hrs by immunoblotting. Format: functional, cell-based. The method in brief: (§3)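 GIST882 cells (1 × 10^6 per T25 flask) treated 24 h with 0.8, 4 or 20 μM ligand, or DMSO control. Lysed in RIPA buffer with protease and phosphatase inhibitors; 10–20 μg protein run on 8–16% SDS-PAGE, transferred to nitrocellulose and probed with anti-KIT. β-actin used as loading control; enhanced-luminescence detection.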

Data set [13] has the same target. Kind of data set: Inhibition of c-Kit protein expression in human GIST882 cells at 20 uM after 24 hrs by immunoblotting. Format: functional, cell-based. Put shortly:
as §3
(In general: In western blotting, separated proteins are transferred to a membrane and probed.)

Data set [14] can be described thus: Toxicity in human GIST882 cells expressing c-Kit at 20 uM after 24 hrs. Format: cell-based. The note with it: gist882, 24 h.

One may read the IC50 as the concentration that inhibits the measured activity by half. Read a low IC50 as inhibition by little substance. What is called inhibition is the relative decrease from the control value, in per cent.

Molecules are shown by their SMILES. Where a name gives a salt, the structure may show the parent alone. The source made the active and inactive calls. The rule behind the calls is not given here.

Chain of Mast/stem cell growth factor receptor Kit (Homo sapiens) (P10721 whole entry): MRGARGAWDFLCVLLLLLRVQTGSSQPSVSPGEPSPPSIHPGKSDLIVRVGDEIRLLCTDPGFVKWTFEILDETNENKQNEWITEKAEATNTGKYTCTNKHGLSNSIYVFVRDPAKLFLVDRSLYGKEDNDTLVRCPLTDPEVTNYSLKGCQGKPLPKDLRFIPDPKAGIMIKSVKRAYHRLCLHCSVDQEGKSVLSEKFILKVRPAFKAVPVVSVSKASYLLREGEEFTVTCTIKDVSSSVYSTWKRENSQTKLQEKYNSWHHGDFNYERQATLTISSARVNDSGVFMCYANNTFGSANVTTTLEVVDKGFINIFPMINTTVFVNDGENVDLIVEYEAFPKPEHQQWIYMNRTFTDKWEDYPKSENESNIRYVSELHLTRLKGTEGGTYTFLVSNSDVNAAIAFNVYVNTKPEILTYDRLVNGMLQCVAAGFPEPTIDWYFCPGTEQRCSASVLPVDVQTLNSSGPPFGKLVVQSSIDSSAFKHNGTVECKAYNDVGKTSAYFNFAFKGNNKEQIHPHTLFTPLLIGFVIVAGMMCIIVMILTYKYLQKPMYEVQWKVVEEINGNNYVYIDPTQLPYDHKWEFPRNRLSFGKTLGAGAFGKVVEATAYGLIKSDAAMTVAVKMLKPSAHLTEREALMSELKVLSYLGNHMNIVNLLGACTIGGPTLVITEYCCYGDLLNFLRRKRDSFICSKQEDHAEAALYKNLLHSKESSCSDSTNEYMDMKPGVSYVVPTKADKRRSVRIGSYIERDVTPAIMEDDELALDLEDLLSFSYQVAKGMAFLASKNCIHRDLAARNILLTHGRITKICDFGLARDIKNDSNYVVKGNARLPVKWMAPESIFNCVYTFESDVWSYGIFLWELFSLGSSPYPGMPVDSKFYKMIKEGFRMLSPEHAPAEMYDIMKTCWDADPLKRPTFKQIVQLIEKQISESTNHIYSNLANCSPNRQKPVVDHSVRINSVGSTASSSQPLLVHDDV

As for `O=C1c2ccccc2-c2c1c1ccccc1c(=O)n2CCCN1CCCC1`, the IC50 turned out to be 0.4 µM with HT-29 and 5 µM in “cells”. The deltaTm in the data set with Nucleic Acid [1] came out at 23.7 K; in the data set with Nucleic Acid [5], 14.4 K; in the data set with Nucleic Acid [6] it was 14.4 K; with Nucleic Acid [8] it was 4 K. Also, the Activity turned out to be 1.63 µM in the data set with Nucleic Acid [2], 0.72 µM in the data set on Nucleic Acid [3], 0.93 µM in the data set on Nucleic Acid [4] and 9 µM with Nucleic Acid [7].
For `CN(C)CCCn1c2c(c3ccccc3c1=O)C(=O)c1ccccc1-2.Cl`, the inhibition entry in data set [9] was “Dose-dependent effect”; in data set [10], 67%; in data set [11], 89%; in [12], “Dose-dependent effect”. For the same molecule, the IC50 with HT-29 stood at 0.3 µM; in “cells” it was 4.1 µM. Further, the deltaTm in the data set on Nucleic Acid [1] is 20.1 K; in the data set on Nucleic Acid [5], 13 K; in the data set with Nucleic Acid [6] it was 13 K; in the data set with Nucleic Acid [8], 3.9 K. The Activity with Nucleic Acid [2] was 1.6 µM; in the data set with Nucleic Acid [3], 0.69 µM; in the data set with Nucleic Acid [4] it was 0.95 µM; in the data set on Nucleic Acid [7], greater than 10 µM; in [14], “Toxic”. The inhibition entry in data set [13] is “Active”.
Regarding `Cc1ccc(NC(=O)c2ccc(CN3CCN(C)CC3)cc2)cc1Nc1nccc(-c2cccnc2)n1` [IMATINIB MESYLATE], the midpoint of inhibition in “cells”, the IC50, lay at 1.7 µM.
For the molecule `O=C1c2ccccc2-c2c1c1ccccc1c(=O)n2CCCN1CCOCC1`, the IC50 with HT-29 and in the data set “cells” was greater than 50 µM each time. For the same molecule, the deltaTm with Nucleic Acid [1] came to 8.7 K; in the data set with Nucleic Acid [5], 3.9 K; in the data set with Nucleic Acid [6] it was 4.8 K; with Nucleic Acid [8], 0.6 K. For the same molecule, the Activity in the data set on Nucleic Acid [2] was greater than 10 µM; in the data set with Nucleic Acid [3], 4.4 µM; with Nucleic Acid [4] it was 8.9 µM; in the data set with Nucleic Acid [7] it was greater than 10 µM.
`CN1CCN(CCCn2c3c(c4ccccc4c2=O)C(=O)c2ccccc2-3)CC1`: the IC50 with HT-29 worked out at 0.7 µM; in the data set “cells” it was 13.9 µM. Besides, the deltaTm in the data set on Nucleic Acid [1] was found to be 25.9 K; in the data set on Nucleic Acid [5], 12.2 K; in the data set with Nucleic Acid [6], 17.6 K; in the data set with Nucleic Acid [8], 1.7 K. Moreover, the Activity with Nucleic Acid [2] is 0.98 µM; with Nucleic Acid [3], 0.84 µM; in the data set on Nucleic Acid [4], 0.59 µM; in the data set with Nucleic Acid [7] it was greater than 10 µM.
With `O=C1c2ccccc2-c2c1c1ccccc1c(=O)n2CCCn1ccnc1`, the IC50 in the data set with HT-29 came out at 2.2 µM; in the data set “cells” it was 23 µM. For the same molecule, the deltaTm in the data set with Nucleic Acid [1] is 11.7 K; with Nucleic Acid [5] it was 13.2 K; in the data set with Nucleic Acid [6], 6.3 K; in the data set with Nucleic Acid [8], 0 K. The Activity with Nucleic Acid [2] was greater than 10 µM; in the data set with Nucleic Acid [3], 0.62 µM; with Nucleic Acid [4], greater than 10 µM; in the data set on Nucleic Acid [7], greater than 10 µM.
